Experimental data from ChEMBL document CHEMBL1155066, “Discovery of selective and nonpeptidic cathepsin S inhibitors” (Bioorg Med Chem Lett, 2008).
The source made the active and inactive calls. The rule behind the calls is not given here.

Legend:
Procathepsin L = Procathepsin L (Homo sapiens, UniProt P07711); test: Inhibition of human recombinant cathepsin L by fluorescence assay
Outline: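 Recombinant human Cat L measured fluorometrically with Z-Phe-Arg-AMC as substrate; IC50 reported.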

Cathepsin S = Cathepsin S (Homo sapiens, UniProt P25774); test: Inhibition of human recombinant cathepsin S by fluorescence assay
Cathepsin S, sequence (P25774 whole entry): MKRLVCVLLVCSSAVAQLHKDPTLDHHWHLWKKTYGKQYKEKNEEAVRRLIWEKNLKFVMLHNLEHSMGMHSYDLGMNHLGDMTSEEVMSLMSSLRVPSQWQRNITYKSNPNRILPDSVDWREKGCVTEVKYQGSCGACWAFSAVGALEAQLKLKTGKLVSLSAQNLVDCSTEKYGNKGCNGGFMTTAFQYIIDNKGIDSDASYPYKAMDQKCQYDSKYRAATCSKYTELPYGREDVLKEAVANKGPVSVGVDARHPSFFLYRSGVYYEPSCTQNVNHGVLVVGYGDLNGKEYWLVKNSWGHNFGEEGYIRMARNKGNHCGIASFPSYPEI
Outline: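 Recombinant human Cat S, fluorometric readout using Z-Leu-Leu-Arg-AMC substrate; IC50 reported.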

Cathepsin K = biological target: T1, Cathepsin K (Homo sapiens, UniProt P43235); test: Inhibition of human recombinant cathepsin K by fluorescence assay
T1 sequence (P43235 whole entry): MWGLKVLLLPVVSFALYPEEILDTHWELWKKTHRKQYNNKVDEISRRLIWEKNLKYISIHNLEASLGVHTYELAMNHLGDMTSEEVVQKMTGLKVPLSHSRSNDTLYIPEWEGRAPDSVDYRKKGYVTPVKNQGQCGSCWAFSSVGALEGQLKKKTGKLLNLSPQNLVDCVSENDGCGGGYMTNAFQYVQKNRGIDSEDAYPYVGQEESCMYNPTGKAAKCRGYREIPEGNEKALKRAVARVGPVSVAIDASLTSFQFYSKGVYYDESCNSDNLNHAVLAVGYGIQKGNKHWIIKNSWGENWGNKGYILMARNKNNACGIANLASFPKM
Outline: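 Fluorometric assay with recombinant human Cat K; Z-Phe-Arg-AMC substrate; IC50 determined.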

[1] = Half life in Sprague-Dawley rat at 1.6 mg/kg, iv; format: ADME, organism-based; design: dose 1.6 mg/kg, route intravenous; settings: in vivo
[2] = Oral bioavailability in Sprague-Dawley rat at 4.0 mg/kg, po; format: ADME, organism-based; settings: in vivo
[3] = Plasma clearance in Sprague-Dawley rat at 1.6 mg/kg, iv or 4.0 mg/kg, po; format: ADME, organism-based
[4] = AUC in Sprague-Dawley rat at 1.0 mg/kg, po; format: ADME, organism-based; design: dose 1 mg/kg, route oral; settings: plasma
[5] = Cmax in Sprague-Dawley rat at 1.0 mg/kg, po; format: ADME, organism-based; design: dose 1 mg/kg, route oral; settings: in vivo
[6] = biological target: Cathepsin S (Mus musculus) (UniProt O70370); test: Inhibition of cathepsin S in mouse splenocytes assessed as MHC2 associated invariant chain degradation at 10 uM; format: cell-based
Outline: (§1)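 Cellular secondary assay in mouse splenocytes; degradation of MHC class II associated invariant chain monitored after compound exposure at a single concentration.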

[7] = biological target: Cathepsin S (Mus musculus) (UniProt O70370); test: Inhibition of cathepsin S in mouse splenocytes assessed as MHC2 associated invariant chain degradation at 1 uM; format: cell-based; outline: as §1
[8] = Oral bioavailability in Sprague-Dawley rat at 3.0mg/kg, po; format: ADME, organism-based; settings: in vivo, 3 mg/kg
[9] = Plasma clearance in Sprague-Dawley rat at 1.0 mg/kg, iv or 3.0 mg/kg, po; format: ADME, organism-based
[10] = Half life in Sprague-Dawley rat at 1.0 mg/kg, iv; format: ADME, organism-based; design: dose 1 mg/kg, route intravenous; settings: in vivo

Procathepsin L, sequence (P07711 whole entry): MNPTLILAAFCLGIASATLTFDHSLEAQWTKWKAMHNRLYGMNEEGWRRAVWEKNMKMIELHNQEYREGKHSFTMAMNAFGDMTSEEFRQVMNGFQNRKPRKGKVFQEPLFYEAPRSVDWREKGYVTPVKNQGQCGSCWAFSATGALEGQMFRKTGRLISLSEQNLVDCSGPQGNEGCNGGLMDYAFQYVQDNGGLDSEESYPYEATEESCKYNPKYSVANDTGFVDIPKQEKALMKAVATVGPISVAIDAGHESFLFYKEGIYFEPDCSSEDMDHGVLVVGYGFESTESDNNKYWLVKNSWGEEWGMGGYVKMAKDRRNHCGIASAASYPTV

IC50 (Procathepsin L) [nM] | IC50 (Cathepsin S) [nM] | IC50 (Cathepsin K) [nM] | SMILES | also measured
> 1000 | 52 | > 1000 | CN(Cc1cc2cnc(C#N)nc2n1CCC1CCCCC1)c1ccccc1 | 
40 | 190 | > 1000 | N#Cc1ncc2cc(Cc3ccc(Cl)cc3)n(CCc3cccc(Cl)c3)c2n1 | 
96 |  | < 1 | CC(C)(C)Cn1c(Cc2ccc(Cl)cc2)cc2cnc(C#N)nc21 | 
> 1000 | 150 | > 1000 | N#Cc1ncc2cc(Cc3ccc(Cl)cc3)n(CCCC3CCCCC3)c2n1 | 
> 1000 | 6 | 480 | N#Cc1ncc2cc(CSc3ccncc3)n(CCC3CCCCC3)c2n1 | 
840 | 33 | > 1000 | N#Cc1ncc2cc(Cc3ccc(Cl)cc3)n(CCC3CCCCCC3)c2n1 | 
> 1000 | 2 | 280 | N#Cc1ncc2cc(COc3ccc(C(N)=O)cc3)n(CCC3CCCCC3)c2n1 | half-life [1]: 0.7 h; bioavailability [2]: 21%; clearance [3]: 83.3 mL/min/kg; AUC [4]: 0.108 µM·h; Cmax [5]: 25 nM
> 1000 | 7 | 390 | N#Cc1ncc2cc(COc3cccc(C(N)=O)c3)n(CCC3CCCCC3)c2n1 | 
> 2000 | 16 | > 2000 | N#Cc1ncc2cc(COc3ccc(C(=O)O)cc3)n(CCC3CCCCC3)c2n1 | Activity [6]: inactive
 |  |  | CC(C)C[C@@H](NC(=O)N1CCOCC1)C(=O)N[C@@H](/C=C/S(=O)(=O)c1ccccc1)CCc1ccccc1 | Activity [7]: Active
 | 440 |  | N#Cc1ncc2cc(Cc3cccc4ccccc34)n(CCC3CCCCC3)c2n1 | 
> 5000 | 6 | > 5000 | N#Cc1ncc2cc(COc3cccc(CCC(=O)O)c3)n(CCC3CCCCC3)c2n1 | Activity [6]: inactive
> 4000 | 9 | > 1500 | CC(=O)N1CCN(c2ccc(OCc3cc4cnc(C#N)nc4n3CCC3CCCCC3)cc2)CC1 | Activity [7]: Active; bioavailability [8]: 47%; clearance [9]: 66.7 mL/min/kg; half-life [10]: 1.2 h; AUC [4]: 0.242 µM·h; Cmax [5]: 34 nM
370 | 110 | 6 | N#Cc1ncc2cc(Cc3ccc(Cl)cc3)n(CC3CCCCC3)c2n1 | 
> 4000 | 12 | > 1500 | CCC(=O)Nc1ccc(OCc2cc3cnc(C#N)nc3n2CCC2CCCCC2)cc1 | 
> 1000 | 10 | > 1000 | N#Cc1ncc2cc(COc3ccccc3)n(CCC3CCCCC3)c2n1 | 

IC50 (Procathepsin L) [nM] | IC50 (Cathepsin S) [nM] | IC50 (Cathepsin K) [nM] | SMILES | also measured
> 1000 | 110 | 280 | COc1ccc(Cc2cc3cnc(C#N)nc3n2CCC2CCCCC2)cc1 | 
> 1000 | 13 | > 1000 | CC(=O)N1CC=C(c2ccc(OCc3cc4cnc(C#N)nc4n3CCC3CCCCC3)cc2)CC1 | bioavailability [8]: 38%; clearance [9]: 41.7 mL/min/kg; half-life [10]: 1.4 h; AUC [4]: 0.346 µM·h; Cmax [5]: 43 nM
> 1000 | 24 | > 1000 | N#Cc1ncc2cc(CNc3ccccc3)n(CCC3CCCCC3)c2n1 | 
23 | 64 | 100 | N#Cc1ncc2cc(Cc3ccc(Cl)cc3)n(CCc3ccccc3)c2n1 | 
> 1000 | 140 |  | N#Cc1ncc2cc(CC3CCCCC3)n(CCC3CCCCC3)c2n1 | 
> 1000 | 320 | 100 | CC(C)(C)CCCn1c(Cc2ccc(Cl)cc2)cc2cnc(C#N)nc21 | 
> 1000 | > 1000 | > 1000 | N#Cc1ncc2cc(Cc3ccc(Cl)cc3)n(CCN3CCCCC3)c2n1 | 
260 | 7 | 17 | N#Cc1ncc2cc(Cc3ccc(Cl)cc3)n(CCC3CCCC3)c2n1 | 
> 1000 | 99 | > 1000 | N#Cc1ncc2cc(Cc3ccc(Cl)cc3)n(CCC3CCCCCCC3)c2n1 | 
18 | 2 | < 1 | CC(C)(C)CCn1c(Cc2ccc(Cl)cc2)cc2cnc(C#N)nc21 | Activity [7]: Active
790 | 11 | 250 | N#Cc1ncc2cc(COc3ccccn3)n(CCC3CCCCC3)c2n1 | 
> 1000 | 15 | > 1000 | CC(=O)N1CCC(c2ccc(OCc3cc4cnc(C#N)nc4n3CCC3CCCCC3)cc2)CC1 | bioavailability [8]: 25%; clearance [9]: 88.3 mL/min/kg; half-life [10]: 1.3 h; AUC [4]: 0.103 µM·h; Cmax [5]: 17 nM
86 | 19 | > 1000 | N#Cc1ncc2cc(Cc3ccc(Cl)cc3)n(CCc3ccc(Cl)cc3)c2n1 | 
> 1000 | 8 | > 1000 | CC(=O)Nc1ccc(OCc2cc3cnc(C#N)nc3n2CCC2CCCCC2)cc1 | 
320 | 21 | 220 | N#Cc1ncc2cc(Cc3ccc(Cl)cc3)n(CCC3CCCCC3)c2n1 | 
